Experimental data: PubChem BioAssay AID652011 (Sanford-Burnham Center for Chemical Genomics, 2013)
Several values for one entry are separate records, joined by “and”; a condition that tells them apart may be missing. Equal entries are not always repeated.

Molecular target: Hypoxia-inducible factor 1-alpha (Homo sapiens) (UniProt Q16665)
Assay: HIF-1a and HIF-2a reporter inhibitors, SAR follow-up, cell-based, luminescence, MIAPaCa-2, 786-0, panel (AID 652011)
Details: MIAPaCa-2/PANC HIF reporter, luciferase luminescence, desferoxamine, overnight, HIF1a, run 1; at 99 µM (top of the series)
Outline: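 Probe or stimulus – desferoxamine stimulus · Times – overnight compound incubation at 37 °C, 10 min reagent · Doses – compounds from 10 mM and 0.3125 mM stocks, 1% DMSO final · Technique – luminescence, One-Glo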

Sequence of Hypoxia-inducible factor 1-alpha (Homo sapiens) (Q16665 whole entry, looked up): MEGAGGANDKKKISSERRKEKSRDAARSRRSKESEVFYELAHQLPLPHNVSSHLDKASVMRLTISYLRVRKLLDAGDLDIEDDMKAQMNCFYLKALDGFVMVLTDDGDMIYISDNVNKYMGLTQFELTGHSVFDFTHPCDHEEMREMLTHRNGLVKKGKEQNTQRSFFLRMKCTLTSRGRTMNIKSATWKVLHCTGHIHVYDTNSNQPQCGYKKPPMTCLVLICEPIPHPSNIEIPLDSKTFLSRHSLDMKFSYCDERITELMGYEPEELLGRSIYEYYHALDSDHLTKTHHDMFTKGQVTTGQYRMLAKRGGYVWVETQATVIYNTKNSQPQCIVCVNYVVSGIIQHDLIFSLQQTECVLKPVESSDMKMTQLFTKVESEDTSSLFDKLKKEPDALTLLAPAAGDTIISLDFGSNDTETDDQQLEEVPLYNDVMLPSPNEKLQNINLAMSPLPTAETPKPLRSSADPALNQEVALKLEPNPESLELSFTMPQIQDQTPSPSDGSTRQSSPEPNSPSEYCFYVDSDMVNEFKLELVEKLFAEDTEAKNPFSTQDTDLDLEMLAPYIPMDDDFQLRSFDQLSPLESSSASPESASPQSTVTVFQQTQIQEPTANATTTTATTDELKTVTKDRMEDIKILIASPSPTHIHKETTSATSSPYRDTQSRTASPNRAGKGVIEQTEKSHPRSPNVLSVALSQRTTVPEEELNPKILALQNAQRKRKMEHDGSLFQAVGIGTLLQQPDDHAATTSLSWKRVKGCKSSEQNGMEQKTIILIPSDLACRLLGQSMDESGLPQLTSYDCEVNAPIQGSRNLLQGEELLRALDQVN

| Structure (SMILES) | inhibition |
| --- | --- |
| COC(=O)CCc1nc(-c2ccc(C(C)(C)C)cc2)no1 | 92.2% |
| CCN(CC)C(=O)CCc1nc(-c2ccc(C(C)(C)C)cc2)no1 | -20.8% and 47.7% |
| CCOc1ccc(-c2noc(CCC(=O)NC)n2)cc1 | -41.9% |
| CCNC(=O)CCc1nc(-c2c(Cl)cccc2Cl)no1 | 13.2% |
| CNC(=O)CCc1nc(-c2ccc(F)cc2)no1 | -42.8% |
| CC(C)(C)c1ccc(-c2noc(CCC(N)=O)n2)cc1 | 8.32% and -17.9% |
| CNC(=O)CCc1nc(-c2ccc(C(C)C)cc2)no1 | -38.5% |
| CCNC(=O)CCc1nc(-c2cccc(C)c2)no1 | -31.4% |
| CC(C)(C)NC(=O)CCc1nc(-c2ccc(C(C)(C)C)cc2)no1 | 84.3% |
| CCCCc1ccc(-c2noc(CCC(=O)NC)n2)cc1 | -40.2% |
| O=C(CCc1nc(-c2ccccc2)no1)NC1CC1 | -33.5% |
| CCNC(=O)CCc1nc(-c2ccc(OCC)cc2)no1 | -79.8% |
| CCC(C)NC(=O)CCc1nc(-c2ccccc2)no1 (stereo not given) | -33.5% |
| CNC(=O)CCc1nc(-c2ccc(C)cc2)no1 | 8.42% |
| CCNC(=O)CCc1nc(-c2ccc(CC)cc2)no1 | -35.2% |
| CCc1ccc(-c2noc(CCC(=O)NC(C)(C)C)n2)cc1 | -38.3% |
| CCNC(=O)CCc1nc(-c2ccccc2)no1 | -39.4% |
| CCOc1ccc(-c2noc(CCC(=O)O)n2)cc1 | 73.4% |
| CNC(=O)CCc1nc(-c2ccccc2)no1 | -13.3% and 12% |
| CC(C)(C)c1ccc(-c2noc(CCC(=O)NC3CCCC3)n2)cc1 | 70.1% |
| CC(C)(C)c1ccc(-c2noc(CCC(=O)NCc3ccco3)n2)cc1 | 86.8% and 85.5% |
| CC(C)(C)c1ccc(-c2noc(CCC(=O)NCC3CCCO3)n2)cc1 (stereo not given) | -24.5% |
| CN(C)C(=O)CCc1nc(-c2ccc(C(C)(C)C)cc2)no1 | -59.6% and -77.5% |
| CNC(=O)CCc1nc(-c2ccc(Cl)cc2)no1 | -25.6% |
| CC(C)(C)c1ccc(-c2noc(CCC(=O)Nc3cccc([N+](=O)[O-])c3)n2)cc1 | 96.4% |
| CC(C)NC(=O)CCc1nc(-c2ccc(C(C)(C)C)cc2)no1 | 17.3% |
| CC(C)(C)NC(=O)CCc1nc(-c2ccccc2)no1 | -47.1% |
| CC(C)(C)c1ccc(-c2noc(CCC(=O)N3CCOCC3)n2)cc1 | -34.2% |
| CC(C)(C)c1ccc(-c2noc(CCC(=O)NC3CCCCC3)n2)cc1 | 41.6% |
| CNC(=O)CCc1nc(-c2ccc(OC)cc2)no1 | -51.1% |
